Measurements gathered from unrelated publications.
Each line is one published result; the experiments were not run side by side.
Target: BMP-2-inducible protein kinase (BMP2K, Homo sapiens, UniProt Q9NSY1)

SMILES	effect on	technique	tested at	remaining binding [%]
O=C(c1ccc(Nc2ncc(Cl)c(-c3ccc(Cl)s3)n2)cc1)N1CCC(N2CCCC2)CC1	binding	competition with immobilised ligand	1 µM	0.1
C[C@@H]1CCN(c2nccc(-c3cnn4ncccc34)n2)C1	binding	–	1 µM	97
O=C(NCCCN1CCOCC1)c1ccc(Nc2ncc(Cl)c(-c3ccc(Cl)s3)n2)cc1	binding	competition with immobilised ligand	1 µM	0.1
COc1cnc(Nc2cccc(S(N)(=O)=O)c2)nc1N1CCN(c2ccccc2)C(=O)C1	binding	competition with immobilised ligand	1 µM	80
COc1ncc2cc3ccccc3nc2c1C#N	cell-free assay	competition with immobilised ligand	5 µM	100
Cc1nc(N2CC[C@@H](O)C2)ncc1-c1cc(C(F)(F)F)cc2[nH]ncc12	binding	competition with immobilised ligand	1 µM	100
CCN1CCN(Cc2ccc(C(=O)Nc3ccc(C)c(Oc4ccc5c(c4)CC(=O)N5)c3)cc2C(F)(F)F)CC1	binding	competition with immobilised ligand	1 µM	100
N[C@@H]1CCN(c2nccc(-c3cnn4ncccc34)n2)C1	binding	–	1 µM	100
Cc1cc(C)c(-n2ccn3nc(-c4cccnc4)cc23)cc1NC(=O)c1cc(C#N)cc(S(F)(F)(F)(F)F)c1	cell-free assay	competition with immobilised ligand	0.1 µM	94.7
COc1ccnn2ncc(-c3ccnc(N(C)C)n3)c12	binding	–	1 µM	100
CNC(=O)Nc1ccc2c(c1)CC[C@@]21OC(=O)N(CC(=O)N(Cc2ccc(F)cc2)[C@@H](C)C(F)(F)F)C1=O	cell-free assay	competition with immobilised ligand	1 µM	98
O=C(c1ccc(Nc2ncc(Cl)c(-c3cc4ccccc4s3)n2)cc1)N1CCC(N2CCCC2)CC1	binding	competition with immobilised ligand	1 µM	0
CN(C)c1ncnc(-c2ccc3nc(Nc4cc(CN5CCN(C(=O)CC(F)(F)F)CC5)ccn4)[nH]c3c2)c1Cl	cell-free assay	competition with immobilised ligand	1 µM	100
CN(C)c1ncc(F)c(-c2cnn3ncccc23)n1	binding	–	1 µM	100
Nc1ncc2c(n1)-c1c([nH]c3ccc(C#CC4CC4)cc13)CCCC2	binding	competition with immobilised ligand	1 µM	88
CC1CCCN1c1nccc(-c2cnn3ncccc23)n1 (stereo not shown)	binding	–	1 µM	95
CCC(=O)N[C@@H]1CC[C@H](C(=O)N(C)c2ccc(-c3nc4ccccc4o3)cc2)C1	cell-free assay	competition with immobilised ligand	1 µM	100
CN(C)c1nccc(-c2cnc3ncccn23)n1	binding	–	1 µM	100
O=C(O)[C@H]1[C@H](Cn2nnc3ccccc3c2=O)CC[C@@H]1C(=O)c1ccc(OCCC2CCOCC2)cc1	cell-free assay	competition with immobilised ligand	1 µM	86
O=C(NCC1CCOCC1)c1n[nH]cc1NC(=O)c1c(F)cccc1F	binding	competition with immobilised ligand	1 µM	81
CN(C)c1nccc(-c2cnn3ncccc23)n1	binding	–	1 µM	100
CNC(=O)[C@@H]1CC[C@@H](n2c(-c3ccc4cnccc4c3)nc3ccc(C(=O)NCc4cccc(C(N)=O)c4)cc32)C1	binding	competition with immobilised ligand	1 µM	95
